Measurements published in ChEMBL document CHEMBL4312029, “Structure-activity relationship studies and in vitro and in vivo anticancer activity of novel 3-aroyl-1,4-diarylpyrroles against solid tumors and hematological malignancies” (Eur J Med Chem, 2020).
Activity calls are given as the source filed them. No cut-off for these calls is given here.

Legend:
Tubulin = assay: Inhibition of tubulin polymerization (unknown origin) incubated for 15 mins followed by GTP addition and measured for 20 mins by spectrophotometry; format: protein-complex assay, Homo sapiens
Method in brief: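 Tubulin assembly assay with tubulin at 10 µM. IC50 for inhibition of polymerization; run in duplicate or triplicate.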

MCF7 = assay: Cytotoxicity against human MCF7 cells assessed as reduction in cell growth incubated for 96 hrs by MTT assay; format: functional, cell-based; settings: MCF7, 96 h
Method in brief: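 Growth inhibition of human breast carcinoma cells, reported as IC50; run in duplicate or triplicate.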

Tubulin (Homo sapiens) = Tubulin (Homo sapiens) (UniProt P68371+Q9H4B7+P0DPH7+P68366+Q13509+Q71U36+P04350+Q3ZCM7+P07437+P68363+Q9BQE3+Q6PEY2+Q13885+Q9BVA1+Q9BUF5); assay: Inhibition of [3H]colchicine binding to tubulin (unknown origin) at 5 uM incubated for 10 mins by DEAE-cellulose filter method relative to control; format: protein-complex assay
KU812 cell line = assay: Cytotoxicity against human KU812 cells expressing IM- sensitive wild type Bcr/Abl assessed as reduction in cell viability incubated for 48 hrs by MTT assay; format: functional, cell-based; settings: KU812, 48 h
[1] = Cytotoxicity against human LAMA84-s cells expressing IM-sensitive wild type Bcr/Abl assessed as reduction in cell viability incubated for 48 hrs by MTT assay; format: functional, cell-based
[2] = Cytotoxicity against IM resistant human LAMA84-r cells assessed as reduction in cell viability incubated for 48 hrs by MTT assay; format: functional, cell-based
KBM5 [3] = assay: Cytotoxicity against human KBM5 cells expressing IM- sensitive wild type Bcr/Abl assessed as reduction in cell viability incubated for 48 hrs by MTT assay; format: functional, cell-based; settings: KBM5, 48 h
KBM5 [4] = assay: Cytotoxicity against human KBM5 cells expressing IM-resistant Bcr/Abl T315I mutant assessed as reduction in cell viability incubated for 48 hrs by MTT assay; format: functional, cell-based; settings: KBM5, 48 h
[5] = (§1) Cytotoxicity against human U343MG cells assessed as reduction in cell viability incubated for 72 hrs by MTS assay; format: functional, cell-based; settings: U-343MG
Method in brief: (§2)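 Increasing concentrations applied to glioblastoma and neuroblastoma lines to give dose-response viability curves; cytotoxic IC50 from triplicate experiments. Incubation 48 h, except U343MG at 72 h.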

Homo sapiens = species on record: Homo sapiens; assay: as §1; format: functional, cell-based; method in brief: as §2
U-87 MG = assay: Cytotoxicity against human U87MG cells assessed as reduction in cell viability incubated for 48 hrs by MTS assay; format: functional, cell-based, U-87MG ATCC; method in brief: as §2
T98G = assay: Cytotoxicity against human T98G cells assessed as reduction in cell viability incubated for 48 hrs by MTS assay; format: functional, cell-based; method in brief: as §2
[6] = Cytotoxicity against human SK-N-BE cells assessed as reduction in cell viability incubated for 48 hrs by MTT assay; format: functional, cell-based; method in brief: as §2
[7] = Cytotoxicity against human SK-N-BE(2)C cells assessed as reduction in cell viability incubated for 48 hrs by MTT assay; format: functional, cell-based; method in brief: as §2
HCT-116 = assay: Cytotoxicity against human HCT116 cells assessed as reduction in cell viability incubated for 48 hrs by MTT assay; format: functional, cell-based
HT-29 = assay: Cytotoxicity against human HT-29 cells assessed as reduction in cell viability incubated for 48 hrs by MTT assay; format: functional, cell-based
SW480 = assay: Cytotoxicity against human SW480 cells assessed as reduction in cell viability incubated for 48 hrs by MTT assay; format: functional, cell-based
SW-620 = assay: Cytotoxicity against human SW620 cells assessed as reduction in cell viability incubated for 48 hrs by MTT assay; format: functional, cell-based
T-24 = assay: Cytotoxicity against human T24 cells assessed as reduction in cell viability incubated for 48 hrs by MTT assay; format: functional, cell-based; settings: T-24, 48 h
PBMC = assay: Cytotoxicity against human PBMC assessed as cell viability by MTT assay; format: cell-based
KBM5 [8] = assay: Potentiation of NLT-induced apoptotic cell death in human KBM5 cells expressing IM-sensitive wild type Bcr/Abl at 10 nM co-incubated with NLT for 48 hrs by Annexin V-staining based flow cytometry; format: functional
Method in brief: (§3)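 KBM5-WT or KBM5-T315I CML cells treated 48 h with 10 nM nilotinib, with or without 10 nM test compound (each agent alone also run). Apoptosis measured by annexin V staining and flow cytometry, read as percentage of apoptotic cells. Triplicate experiments.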

KBM5 [9] = assay: Potentiation of NLT-induced apoptotic cell death in human KBM5 cells expressing IM-resistant Bcr/Abl T315I mutant at 10 nM co-incubated with NLT for 48 hrs by Annexin V-staining based flow cytometry; format: functional; method in brief: as §3
KBM5 [10] = assay: Induction of apoptotic cell death in human KBM5 cells expressing IM-sensitive wild type Bcr/Abl at 10 nM incubated for 48 hrs by Annexin V-staining based flow cytometry; format: functional
Method in brief: (§4)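 KBM5-WT and KBM5-T315I cells exposed 48 h to 10 nM test compound alone or combined with 10 nM nilotinib (nilotinib alone as comparator). Apoptotic cells quantified by annexin V staining and flow cytometry; triplicate.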

KBM5 [11] = assay: Induction of apoptotic cell death in human KBM5 cells expressing IM-resistant Bcr/Abl T315I mutant at 10 nM incubated for 48 hrs by Annexin V-staining based flow cytometry; format: functional; method in brief: as §4

With `COc1cc(C(=O)c2cn(-c3ccc(N)cc3)cc2-c2ccc(N)cc2)cc(OC)c1OC` the IC50 (Tubulin) was 0.38 µM, the IC50 (MCF7) was 0.015 µM and the inhibition (Tubulin (Homo sapiens)) was 87%. The IC50 (KU812 cell line) was 0.005 µM, the IC50 [1] was 0.008 µM and the IC50 [2] was 0.01 µM. It also gave an IC50 (KBM5 [3]) of 0.01 µM, an IC50 (KBM5 [4]) of 0.012 µM and an Emax [5] of 34%. The IC50 [5] was 0.0215 to 0.022 µM, the inhibition (Homo sapiens) was “Dose-dependent effect” and the Emax (U-87 MG) was 31.8%. The IC50 (U-87 MG) was 0.0476 to 0.048 µM, the inhibition (U-87 MG; U-87MG ATCC) was “Dose-dependent effect” and the Emax (T98G) was 36.2%. For the same compound, the IC50 (T98G) was 0.024 to 0.0243 µM, the inhibition (T98G) was “Dose-dependent effect” and the IC50 [6] was 0.303 µM. The IC50 [7] was 0.147 µM, the inhibition (HCT-116) was “Dose-dependent effect” and the IC50 (HCT-116; HCT-116, 48 h) was 0.041 µM. For the same compound, the inhibition (HT-29) was “Dose-dependent effect”, the IC50 (HT-29; HT-29, 48 h) was 0.034 µM and the inhibition (SW480) was “Dose-dependent effect”. The IC50 (SW480; SW480, 48 h) was 0.153 µM, the inhibition (SW-620) was “Dose-dependent effect” and the IC50 (SW-620; SW-620, 48 h) was 0.061 µM. The IC50 (T-24) was 0.058 µM, the Activity (PBMC) was “Non-Toxic” and the Activity (KBM5 [8]) was 50 - 90%. The Activity (KBM5 [9]) was 50 - 90%, the Activity (KBM5 [10]) was “Active” and the Activity (KBM5 [11]) was “Active”.
